Compound activity (PubChem)
Shown are actives, neighbours in structure and some others; about 4.8% of the full set was active somewhere.
NALP3 yeast inh: blocks the NALP3 inflammasome reconstituted in yeast | Yeast reconstituted NLRP3/ASC/caspase-1, beta-gal luminescence, 24 h | inhibition, % at 10 µM | 330,000 tested, 0.39% active | AID 2825;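 active = inhibition of 50% or more; inactive = inhibition below 50%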;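 also: plate controls were induced DMSO wells for no effect and uninduced yeast grown without galactose for full effect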
UCH37 DUB inh: human UCH37 deubiquitinating enzyme inhibition; Q9Y5K5; purified proteasome/UCH37, Ub-AMC cleavage fluorescence; inhibition, % (no concentration beside the values); 330,000 tested, 0.33% active; AID 588478;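 active = mean inhibition over replicate wells above about 20%, limit read from the data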;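 also: 0% = compound-free wells with enzyme and 100% = wells lacking proteasome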
Target sequence (Q9Y5K5 whole entry, looked up): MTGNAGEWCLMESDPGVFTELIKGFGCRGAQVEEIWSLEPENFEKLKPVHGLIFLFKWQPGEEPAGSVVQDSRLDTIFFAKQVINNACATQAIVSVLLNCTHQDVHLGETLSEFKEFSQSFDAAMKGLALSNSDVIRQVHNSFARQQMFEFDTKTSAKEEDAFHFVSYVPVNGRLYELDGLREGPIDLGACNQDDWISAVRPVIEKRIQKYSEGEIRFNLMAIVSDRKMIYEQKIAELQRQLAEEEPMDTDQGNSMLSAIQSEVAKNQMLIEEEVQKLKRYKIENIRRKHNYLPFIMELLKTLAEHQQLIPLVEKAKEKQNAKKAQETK
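Material: human UCH37 enzyme supplied as purified proteasome complex. Measure: % inhibition of Ub-AMC cleavage fluorescence. Medium: pH 7.4 Tris-HCl (50 mM) with ovalbumin, ATP-MgCl2, DTT. Times: 30 min preincubation with enzyme, 25 min cleavage at room temperature. Detection: AMC fluorescence intensity at 355/460 nm.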
NALP1 inh: NALP1 inhibition. S. cerevisiae NALP1/ASC/caspase-1 growth, X-gal OD620, 72 h. inhibition, % at 10 µM. 280,000 tested, 0.61% active. AID 2071; in the data active = inhibition mostly above about 24%, no sharp cut-off; inactive = mostly below about 32%
ALR inh: inhibitors of human sulfhydryl oxidase ALR; purified ALR, DTT oxidation, H2O2 HRP-luminol luminescence; inhibition, % (concentration not given with the values); 290,000 tested, 3.8% active; AID 485317;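 active = mean replicate inhibition above about 79%, with every replicate also reaching it, limit read from the data; inconclusive = only one of the two criteria met; inactive = mean below limit and not every replicate reaching it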
Target sequence (P55789 whole entry, looked up): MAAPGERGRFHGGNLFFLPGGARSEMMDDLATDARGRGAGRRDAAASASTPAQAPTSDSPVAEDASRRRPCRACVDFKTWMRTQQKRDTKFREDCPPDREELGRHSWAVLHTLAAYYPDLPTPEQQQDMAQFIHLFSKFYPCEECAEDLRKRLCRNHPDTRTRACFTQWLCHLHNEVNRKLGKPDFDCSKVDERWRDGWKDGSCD
Calb FLC: C. albicans growth modulation with fluconazole. growth inhibition, % (concentration not given with the values). 300,000 tested, 0.57% active. C. albicans CaCi-2 + fluconazole, Alamar Blue growth, 48 h. AID 1979;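 active = growth inhibition above about 58% in most replicates, limit read from the data, passing the limit was not always enough; inconclusive = exactly half the replicates above a set limit; inactive = most replicates below a set limit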;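 also: all wells also contain fluconazole at 8 µg/ml as a sub-toxic cotreatment; 0% = median of DMSO wells and 100% = median of geldanamycin control wells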
ATG4B inhibitor: ATG4B (human) cysteine protease inhibition; 340,000 tested, 0.51% active; ATG4B cleavage of LC3-PLA2, NBD-HPC fluorescence, 1 h; inhibition, % at 8.33 µM; AID 504462; in the data active = inhibition above about 40%
Numbers without * were called inactive; ? = inconclusive; . = not tested or not shown.

SMILES	NALP3 yeast inh	UCH37 DUB inh	NALP1 inh	ALR inh	Calb FLC	ATG4B inhibitor
Cc1ccc(O)c(N=Cc2sc3ccccc3c2Cl)c1	17.9	8.1	20.6	-8.9	2.1	3.1
Cc1ccnc(SCC(=O)c2ccc(Br)s2)n1	24.3	1.5	2.2	84.9*	11.2	-7.4
O=c1cc(-c2ccccc2)cc(-c2ccccc2)n1O	4.8	1.1	.	98.0*	0.6	2.2
Cc1onc(-c2ccc(Cl)cc2Cl)c1-c1csc(NN=Cc2ccccc2)n1	.	-12.6	.	.	.	.
C[n+]1ccc(C(=O)NN=Cc2ccco2)cc1	.	13.1	.	.	.	.
CCCCNC(=O)N(O)C1N(N=Cc2ccco2)C(=S)SC1(C)C (configuration not stated)	.	15.3	.	.	.	.
Cc1sc(NN=Cc2ccco2)nc1-c1ccccc1	.	0.9	.	.	.	.
Oc1ccc(C=NNC2=NCCCCC2)cc1	.	-2.7	.	.	.	.
Cn1ccnc1SCC(=O)Nc1ccc2nc(SCC(=O)NC3CC3)sc2c1	9.4	1.7	8.0	98.5*	-2.9	-2.2
O=c1[nH]c(-c2ccncc2)nc2ccccc12	4.3	1.6	7.5	13.8	-0.9	-11.8
C/C(CC(=O)Nc1ccc(N(C)C)cc1)=N\NC(=O)c1ccccn1	19.0	.	-13.0	96.1*	-7.0	-8.8
CCOC(=O)c1c(NC(=O)C(=O)NN=C(C)c2ccc(OC)cc2)sc2c1CCCCC2	.	-174.2	.	.	.	.
COc1cccc(C=Nn2c(COc3ccccc3)n[nH]c2=S)c1	.	3.8	.	.	.	.
COc1cc2cccc(OC)c(=O)c2c(O)c1OC	34.2	6.5	.	.	35.5	7.5
Cc1ccc(OCc2cc(C(=O)NCc3cnn(-c4cccc(F)c4)c3)no2)cn1	22.2	0.4	6.5	1.5	78.5*	12.9
O=C(NCCCO)/C(=C/c1ccc(-c2cccc([N+](=O)[O-])c2)o1)NC(=O)c1ccccc1	-1.2	21.7*	1.5	.	11.7	-5.0
CC(=NNC(=O)NC1CCCCC1)c1ccc(OC(F)F)cc1OC(F)F	.	0.2	.	.	.	.
Nc1cccc2c(O)cccc12	11.0	-41.0	.	-4.3	-6.0	-8.4
O=C(CCC(=O)Nc1ccc(Cl)cc1Cl)N/N=C/c1ccc([N+](=O)[O-])o1	14.6	.	-11.1	2.2	101.5*	-13.8
Cc1ccc(S(=O)(=O)N/N=C/c2c[nH]c3ccccc23)cc1	4.9	.	26.0*	73.9	19.5	-13.5
O=C(O)CC/C(=N\Nc1ccc([N+](=O)[O-])cc1)c1ccccc1	31.4	.	4.1	98.4*	3.2	-4.9
CC(C)c1ccc(C=NNC(=O)C2CCCC2)cc1	.	3.5	.	.	.	.
C[C@H]1CN(S(=O)(=O)C(C)(C)C)[C@H](CCO)/C1=C\c1ccccc1	.	1.2	.	.	.	0.5
O=C1SC(c2ccccc2)=C/C1=C\N1CCCCC1	32.4	-1.1	28.9	94.9*	-7.8	4.8
O=C(NN=Cc1ccc([N+](=O)[O-])o1)C(O)c1ccccc1 (configuration not stated)	.	12.6	.	.	.	.
SMILES	NALP3 yeast inh	UCH37 DUB inh	NALP1 inh	ALR inh	Calb FLC	ATG4B inhibitor
O=c1nc(N/N=C/c2ccccn2)cn[nH]1	1.1	.	-39.9	.	106.3*	8.0
CC(C(=O)Nc1ccc(O)cc1)c1cccc(C(=O)c2ccccc2)c1 (configuration not stated)	15.2	-0.1	5.4	98.6*	27.7	-13.1
CCN(CC)c1ccc(/C=N/NC(=O)c2ccco2)c(O)c1	14.1	.	6.3	97.5*	88.9*	-7.0
Fc1cccc(-n2cc(-c3ccccc3)c3c(=S)nc[nH]c32)c1	7.5	.	-6.7	-2.5	101.3*	1.4
Nc1c(C(=O)O)ccc2c1C(=O)c1ccccc1C2=O	34.1	14.0	5.2	-3.1	16.2	1.1
O=C(O)c1ccc(C=NN2CCN(C3c4ccccc4-c4ccccc43)CC2)cc1	.	-0.5	.	.	.	.
O=C(Nc1nnc(-c2ccc3c(c2)CCCC3)o1)c1ccc(Cl)cc1Cl	23.6	-6.1	30.3	.	84.5*	16.9
COc1ccc(OC)c(NC(=O)COC(=O)CCNc2ccccc2OC)c1	9.1	2.3	.	98.1*	.	-0.8
O=C(CCN1CCN(C(c2ccccc2)c2ccccc2)CC1)NN=Cc1ccc(O)cc1O	.	-3.7	.	.	.	.
Cc1nc(-c2ccc(NC(=O)CC(C)C)cc2)cs1	26.9	1.7	22.7	99.6*	25.5	-1.7
Cc1nc2ccccc2c(=O)n1N=Cc1ccccn1	.	4.1	.	.	.	.
COc1ccc(OC2C(=O)N(Cc3ccc4c(c3)OCO4)C2c2sccc2C)cc1 (configuration not stated)	12.5	4.9	20.0	0.0	93.3*	-4.5
Cc1ccc(C)c(SCC(=O)Nc2nnc(-c3ccccc3)o2)c1	-1.0	1.1	3.2	-4.4	80.8*	-0.2
Cc1noc(C)c1C(=O)N1CCN(c2ncccn2)CC1	21.8	-0.4	0.5	-15.5	0.6	-9.8
CC(C)c1cc(C(=O)N2CCCC(Nc3ccc(F)cc3)C2)n[nH]1 (configuration not stated)	8.7	1.7	15.2	98.7*	4.7	2.6
O=C(NN=Cc1cccc2ccccc12)c1cc2ccccc2o1	.	-9.2	.	.	.	.
Cc1cc(NN=C2CCCc3ccccc32)nc2ccccc12	.	-16.1	.	.	.	.
CCOc1c(O)ccc(C2NC(=O)N(C)C(C)=C2C(=O)OC)c1[N+](=O)[O-] (configuration not stated)	8.3	5.4	12.0	88.7*	0.3	-2.0
CC(=O)c1nc2ccccc2n1S(=O)(=O)c1ccc(C)cc1	-12.9	-28.9	27.8*	-28.6	32.8	4.1
CN(C)c1ccc(/C=N/NC(=S)NCc2ccco2)cc1	13.4	.	12.6	97.7*	3.2	-1.4
N#C/C(=C\c1ccc([N+](=O)[O-])cc1)C(=O)Nc1ccccc1O	9.9	2.2	2.5	86.4*	14.3	7.3
O=C(N/N=C(\CC(=O)c1cccs1)C(F)(F)F)c1ccncc1	22.8	.	-2.2	98.2*	3.6	5.5
COc1ccc2[nH]c3c(=S)nc[nH]c3c2c1	21.1	-9.6	-31.9	99.3*	9.0	12.6
CCOc1ccc(Br)cc1C(=O)NN=Cc1ccccn1	.	2.7	.	.	.	.
O=S(=O)(c1cnc[nH]1)N1CCN(c2ccc(Cl)cc2)CC1	-0.6	-1.3	7.1	.	-10.1	-13.4
CCc1c(C)nc(SCc2cccnc2)[nH]c1=O	2.2	3.0	12.1	98.8*	4.3	2.2
CNC(=S)N1CCN(c2ccc(OC)cc2)CC1	4.9	-2.1	0.7	96.0*	0.3	-4.8
Brc1ccc(C2=Nc3ccccc3C(c3ccncc3)=NN2)cc1	2.5	-2.0	-8.8	-5.2	-9.6	-4.6
COc1cc(C(=O)NNC(=S)NC(=O)c2ccc(Cl)cc2)cc(OC)c1OC	25.2	5.3	-1.1	96.3*	-5.1	-17.5
CC(=NN1CCN(Cc2cccc3ccccc23)CC1)c1cccnc1	.	-1.2	.	.	.	.
